Assay [1] deals with T1, 3-hydroxy-3-methylglutaryl-coenzyme A reductase (Homo sapiens) (UniProt P04035).
T1 sequence (whole entry): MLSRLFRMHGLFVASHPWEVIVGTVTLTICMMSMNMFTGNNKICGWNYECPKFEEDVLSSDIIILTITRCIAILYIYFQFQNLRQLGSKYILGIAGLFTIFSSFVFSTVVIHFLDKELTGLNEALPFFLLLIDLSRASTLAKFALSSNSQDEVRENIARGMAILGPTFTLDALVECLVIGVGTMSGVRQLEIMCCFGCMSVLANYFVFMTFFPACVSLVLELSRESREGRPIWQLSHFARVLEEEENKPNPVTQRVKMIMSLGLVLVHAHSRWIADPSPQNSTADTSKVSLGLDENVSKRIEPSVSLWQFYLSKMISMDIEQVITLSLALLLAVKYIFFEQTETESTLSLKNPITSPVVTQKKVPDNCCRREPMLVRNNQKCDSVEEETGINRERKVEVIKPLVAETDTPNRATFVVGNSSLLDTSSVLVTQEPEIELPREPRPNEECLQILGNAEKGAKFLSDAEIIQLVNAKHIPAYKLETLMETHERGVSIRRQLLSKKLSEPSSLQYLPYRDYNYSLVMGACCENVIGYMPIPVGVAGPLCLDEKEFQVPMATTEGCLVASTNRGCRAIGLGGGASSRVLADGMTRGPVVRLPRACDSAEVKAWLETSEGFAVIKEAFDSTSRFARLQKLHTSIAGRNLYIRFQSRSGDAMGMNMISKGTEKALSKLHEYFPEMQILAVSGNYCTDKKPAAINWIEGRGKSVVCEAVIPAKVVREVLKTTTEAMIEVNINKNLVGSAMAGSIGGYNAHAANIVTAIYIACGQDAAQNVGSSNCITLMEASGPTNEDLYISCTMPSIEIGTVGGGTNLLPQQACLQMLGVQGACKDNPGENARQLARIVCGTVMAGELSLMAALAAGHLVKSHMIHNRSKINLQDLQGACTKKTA
Put plainly: Relative inhibition of HMG-CoA reductase compared to Mevinolin.

In assay [2] the target is T2, 3-hydroxy-3-methylglutaryl-coenzyme A reductase (Homo sapiens, UniProt P04035).
T2 sequence (P04035 whole entry): T1 sequence (whole entry)
Put plainly: Inhibition of cellular HMG-CoA reductase in cultures of human HEP G2 cells, determined by decreased incorporation of sodium [14C]acetate into cholesterol. It counts as cell-based, HepG2. An outline of the steps:
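They were preincubated for 1 h with compound at three concentrations, or with solvent as control, then labeled with [14C]sodium acetate for 3 h. [3H]cholesterol served as internal standard. Cells were saponified, lipids extracted with chloroform/methanol 2:1, and cholesterol isolated by TLC. IC50 came from the treated/control [14C]cholesterol ratio plotted against concentration.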

In assay [3] the target is T3, 3-hydroxy-3-methylglutaryl-coenzyme A reductase (Rattus norvegicus, UniProt P51639).
T3 sequence (P51639 whole entry): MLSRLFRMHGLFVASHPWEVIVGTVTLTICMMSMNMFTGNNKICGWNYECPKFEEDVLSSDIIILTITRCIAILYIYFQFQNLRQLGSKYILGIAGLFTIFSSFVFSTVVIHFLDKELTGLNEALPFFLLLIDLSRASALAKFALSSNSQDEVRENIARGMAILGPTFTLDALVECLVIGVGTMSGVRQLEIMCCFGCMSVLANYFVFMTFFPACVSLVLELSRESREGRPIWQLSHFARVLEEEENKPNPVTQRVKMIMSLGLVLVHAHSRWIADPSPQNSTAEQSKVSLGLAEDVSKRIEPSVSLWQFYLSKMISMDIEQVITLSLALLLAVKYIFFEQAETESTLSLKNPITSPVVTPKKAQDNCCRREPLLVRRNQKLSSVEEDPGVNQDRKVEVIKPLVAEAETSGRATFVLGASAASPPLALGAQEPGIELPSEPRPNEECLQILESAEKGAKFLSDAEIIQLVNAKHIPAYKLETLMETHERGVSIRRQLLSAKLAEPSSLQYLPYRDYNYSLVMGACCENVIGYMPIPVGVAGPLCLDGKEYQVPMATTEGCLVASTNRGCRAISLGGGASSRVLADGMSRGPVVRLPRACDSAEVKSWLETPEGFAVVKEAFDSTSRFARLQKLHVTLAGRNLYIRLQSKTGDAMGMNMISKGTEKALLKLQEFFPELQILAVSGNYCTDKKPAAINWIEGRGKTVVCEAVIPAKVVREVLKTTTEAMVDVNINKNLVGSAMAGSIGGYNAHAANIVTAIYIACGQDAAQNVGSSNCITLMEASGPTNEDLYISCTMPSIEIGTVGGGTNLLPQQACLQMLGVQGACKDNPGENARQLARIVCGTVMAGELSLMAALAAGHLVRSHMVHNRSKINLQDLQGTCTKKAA
Put plainly: In vitro inhibition of rat liver HMG-CoA reductase. An outline of the steps: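 Partially purified soluble HMG-CoA reductase from rat liver microsomes. Medium: 6 mM Tris, 2.5 mM EDTA, 2.5 mM DTT, 50 mM NADP, 50 mM glucose 6-phosphate, glucose-6-phosphate dehydrogenase, and 0.91 mM HMG-CoA with [14C]HMG-CoA. Lactones were opened with 1 equiv KOH to potassium dihydroxy carboxylates and tested at multiple concentrations. Incubated at 37 °C for 20 min, then stopped with HClO4. Run in triplicate; IC50 read from a %-inhibition-versus-concentration plot.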

Structures are written as SMILES.

`CC(C)c1nc(-c2ccc(F)cc2)nc(-c2ccc(F)cc2)c1/C=C/[C@@H]1C[C@@H](O)CC(=O)O1` gave a Relative potency in assay [1] of 2.78. The IC50 (in general, the concentration needed to halve the response being measured) in assay [2] worked out at 18 nM; in assay [3], 1 nM.
In assay [1], `CC(C)c1nc(-c2ccc(F)cc2)c(/C=C/[C@@H]2C[C@@H](O)CC(=O)O2)c(C(C)C)n1` gave a Relative potency of 10.4. The half-maximal inhibitory concentration (IC50) is 4.8 nM in assay [2] and 3 nM in assay [3].
For `CC(C)c1nc(-c2ccccc2)cc(-c2ccc(C(F)(F)F)cc2)c1/C=C/[C@@H]1C[C@@H](O)CC(=O)O1`, in assay [3], the half-inhibitory concentration (IC50) amounted to 36 nM.
In assay [3], `CC(C)c1cc(-c2ccc(F)cc2)c(/C=C/[C@@H]2C[C@@H](O)CC(=O)O2)c(C(C)C)n1` had a half-maximal inhibitory concentration (IC50) of 3 nM.
The compound `Cc1nc(C)c(CCC2C[C@@H](O)CC(=O)O2)c(-c2ccc(F)cc2)n1` (some centres undefined) showed a half-inhibitory concentration (IC50) in assay [3] of 1000 nM.
On to `Cc1cc(-c2ccc(F)cc2)c(/C=C/[C@@H]2C[C@@H](O)CC(=O)O2)c(C(C)C)n1`, for which the Relative potency in assay [1] turned out to be 1. Further, the half-maximal inhibitory concentration (IC50) is 50 nM in assay [2] and 9 nM in assay [3].
For `CC(C)c1nc(C2CCCCC2)cc(-c2ccc(F)cc2)c1/C=C/[C@@H]1C[C@@H](O)CC(=O)O1`, in that order: 5.26, 9.5 nM and 4 nM.
In turn, `CC(C)c1cc(-c2ccccc2)nc(-c2ccc(F)cc2)c1/C=C/[C@@H]1C[C@@H](O)CC(=O)O1` had a Relative potency in assay [1] of 5. For the same compound, the concentration for half-maximal inhibition (IC50) in assay [2] worked out at 10 nM; in assay [3] it was 4 nM.
The compound `Cc1cc(-c2ccc(F)cc2)c(/C=C/[C@@H]2C[C@@H](O)CC(=O)O2)c(C)n1` returned a Relative potency in assay [1] of 0.03. The IC50 in assay [2] came to 2000 nM; in assay [3], 260 nM.
For the compound `CC(C)c1nc(-c2ccc(F)cc2)cc(-c2ccc(F)cc2)c1/C=C/[C@@H]1C[C@@H](O)CC(=O)O1`, the Relative potency in assay [1] was determined as 6.67. In addition, the IC50 in assay [2] stood at 7.5 nM; in assay [3] it was 2 nM.
Turning to `CC(C)c1nc(C2CCCCC2)nc(-c2ccc(F)cc2)c1/C=C/[C@@H]1C[C@@H](O)CC(=O)O1`, in assay [1], the Relative potency stood at 1.92. Also, the results for the IC50 in assay [2] and in assay [3] were 26 nM and 1 nM, respectively.
For the compound `O=C1C[C@H](O)C[C@@H](/C=C/c2c(-c3ccc(F)cc3)cc(-c3ccccc3)nc2C2CCCCC2)O1`, the Relative potency in assay [1] is > 0.01. Also, the IC50 in assay [2] is > 5000 nM; in assay [3], 30 nM.
In the case of `COc1ccc(-c2cc(-c3ccccc3)nc(C(C)C)c2/C=C/[C@@H]2C[C@@H](O)CC(=O)O2)cc1`, the Relative potency in assay [1] was determined as 0.33. Besides, the IC50 in assay [2] amounted to 150 nM; in assay [3], 13 nM.
In the case of `Cc1cc(C)cc(-c2cc(-c3ccc(F)cc3)c(/C=C/[C@@H]3C[C@@H](O)CC(=O)O3)c(C(C)C)n2)c1`, in assay [3], the IC50 stood at 8 nM.
As to `Cc1nc(-c2ccccc2)cc(-c2ccc(F)cc2)c1/C=C/[C@@H]1C[C@@H](O)CC(=O)O1`, in assay [1], the Relative potency amounted to 0.56. Besides, the IC50 in assay [2] was determined as 90 nM; in assay [3] it was 38 nM.
`Cc1cc(-c2ccc(F)cc2)c(/C=C\[C@@H]2C[C@@H](O)CC(=O)O2)c(C)n1`: in assay [3], the IC50 is > 1000 nM.
`CCc1nc(-c2ccccc2)cc(-c2ccc(F)cc2)c1CCC1C[C@@H](O)CC(=O)O1` (some centres undefined) yielded a half-inhibitory concentration (IC50) in assay [3] of 3 nM.
With `CC(C)(C)c1nc(-c2ccccc2)cc(-c2ccc(F)cc2)c1/C=C/[C@@H]1C[C@@H](O)CC(=O)O1`, the concentration for half-maximal inhibition (IC50) in assay [3] stood at 18 nM.
`CC(C)c1nc(-c2ccccc2)cc(-c2ccc(F)cc2)c1/C=C/[C@@H]1C[C@@H](O)CC(=O)O1` [GLENVASTATIN] gave a Relative potency in assay [1] of 10. Further, the IC50 in assay [2] is 5 nM; in assay [3], 3 nM.
Consider `Cc1nc(C)c(/C=C/[C@@H]2C[C@@H](O)CC(=O)O2)c(-c2ccc(F)cc2)n1`, for which the IC50 in assay [3] was 500 nM.
The compound `Cc1nc(C)c(/C=C/[C@@H]2C[C@@H](O)CC(=O)O2)c(-c2ccc(Cl)cc2)n1` showed a concentration for half-maximal inhibition (IC50) in assay [3] of 600 nM.
`Cc1cc(-c2ccc(Cl)cc2)c(/C=C/[C@@H]2C[C@@H](O)CC(=O)O2)c(C)n1` registered a 50% inhibitory concentration (IC50) in assay [3] of 94 nM.
`CC(C)c1nc(C(C)(C)C)cc(-c2ccc(F)cc2)c1/C=C/[C@@H]1C[C@@H](O)CC(=O)O1` showed a Relative potency in assay [1] of 2.5. In addition, the 50% inhibitory concentration (IC50) in assay [2] turned out to be 20 nM; in assay [3], 1 nM.
`CC[C@H](C)C(=O)O[C@H]1C[C@@H](C)C=C2C=C[C@H](C)[C@H](CC[C@@H]3C[C@@H](O)CC(=O)O3)[C@H]21` [LOVASTATIN] showed an IC50 in assay [3] of 8 nM.
With `CC(C)c1nc(-c2ccccc2)nc(-c2ccc(F)cc2)c1/C=C/[C@@H]1C[C@@H](O)CC(=O)O1`, the Relative potency in assay [1] was 10. Besides, the figures for the IC50 in assay [2] and in assay [3] were 5 nM and 3 nM, respectively.
For `Cc1ccc(C)c(-c2cc(-c3ccc(F)cc3)c(/C=C/[C@@H]3C[C@@H](O)CC(=O)O3)c(C(C)C)n2)c1`, in that order: 2.5, 20 nM and 5 nM.
The corresponding values for `CC(C)c1nc(-c2ccccc2)cc(-c2ccc(F)cc2)c1CCC1C[C@@H](O)CC(=O)O1` (some centres undefined) are 0.14, 370 nM and 19 nM.
For the compound `Cc1nc(C)c(/C=C\[C@@H]2C[C@@H](O)CC(=O)O2)c(-c2ccc(Cl)cc2)n1`, the IC50 in assay [3] is > 1000 nM.
The compound `Cc1nc(-c2ccccc2)cc(-c2ccc(F)cc2)c1/C=C\[C@@H]1C[C@@H](O)CC(=O)O1` came in with a Relative potency in assay [1] of 0.08. Further, the values for the IC50 in assay [2] and in assay [3] were 5000 nM and 100 nM, respectively.
Consider `CCc1nc(-c2ccccc2)cc(-c2ccc(F)cc2)c1/C=C/[C@@H]1C[C@@H](O)CC(=O)O1`, for which 40 nM corresponded to half-maximal inhibition in assay [3] (IC50). This lies in the double-digit nanomolar range.

Values taken from ChEMBL document CHEMBL1125087, “Synthesis and biological activity of new HMG-CoA reductase inhibitors. 1. Lactones of pyridine- and pyrimidine-substituted 3,5-dihydroxy-6-heptenoic (-heptanoic) acids” (J Med Chem, 1990).
